In ChEMBL document CHEMBL1123167, “Synthesis and evaluation of phenyl- and benzoylpiperazines as potential serotonergic agents” (J Med Chem, 1986):
Activity calls are given as the source filed them. No cut-off for these calls is given here.

How the values were obtained:
[1] = target: Serotonin 2 (5-HT2) receptor (Rattus norvegicus, UniProt P30994+P08909+P14842); assay: Displacement of [3H]ketanserin from 5-hydroxytryptamine 2 receptor of rat cortex
How it was run: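 Rat tissue homogenate (4 mg wet weight per assay) in 50 mM Tris, 5 mM MgCl2, 0.5 mM EDTA, pH 7.4 at 37 °C, competed against 0.4 nM [3H]ketanserin. Bound ligand was collected on glass fiber filters and counted by liquid scintillation. Assays were run in triplicate. IC50 came from a 23-point curve by nonlinear least-squares fitting, and Ki = IC50/(1 + [D]/KD).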

[2] = Displacement of […] from 5-hydroxytryptamine 1 receptor of rat cortex
Rattus norvegicus [3] = assay: Stimulus generalization in DOM-trained rats at dosage 0.1 mg/kg. Number of animals responding/number of animals are 3/3; format: functional
Rattus norvegicus [4] = assay: Stimulus generalization in TFMPP-trained rats at dosage 0.05 mg/kg. Number of animals responding/number of animals are 4/4; format: functional
Rattus norvegicus [5] = assay: Stimulus generalization in TFMPP-trained rats at dosage 0.1 mg/kg. Number of animals responding/number of animals are 4/5; format: functional
Rattus norvegicus [6] = assay: Stimulus generalization in TFMPP-trained rats at dosage 1.2 mg/kg. Number of animals responding/number of animals are 5/5; format: functional
Rattus norvegicus [7] = assay: Stimulus generalization in TFMPP-trained rats at dosage 1.0 mg/kg. Number of animals responding/number of animals are 5/5; format: functional
Rattus norvegicus [8] = assay: Stimulus generalization in TFMPP-trained rats at dosage 0.4 mg/kg. Number of animals responding/number of animals are 3/4; format: functional
Rattus norvegicus [9] = assay: Stimulus generalization in DOM-trained rats at dosage 0.5 mg/kg. Number of animals responding/number of animals are 2/3; format: functional
Rattus norvegicus [10] = assay: Stimulus generalization in DOM-trained rats at dosage 1.0 mg/kg. Number of animals responding/number of animals are 0/3; D=Disruption of behavior; format: functional, organism-based; design: dose 1 mg/kg
Rattus norvegicus [11] = assay: Stimulus generalization in TFMPP-trained rats at dosage 10 mg/kg. Number of animals responding/number of animals are 5/5; format: functional
Rattus norvegicus [12] = assay: Stimulus generalization in TFMPP-trained rats at dosage 2.0 mg/kg. Number of animals responding/number of animals are 4/4; format: functional
Rattus norvegicus [13] = assay: Stimulus generalization in TFMPP-trained rats at dosage 5.0 mg/kg. Number of animals responding/number of animals are 4/4; format: functional
Rattus norvegicus [14] = assay: Stimulus generalization in TFMPP-trained rats at dosage 0.3 mg/kg. Number of animals responding/number of animals are 3/3; format: functional
Rattus norvegicus [15] = assay: Stimulus generalization in DOM-trained rats at dosage 15 mg/kg. Number of animals responding/number of animals are 1/4; D=Disruption of behavior; format: functional, organism-based; design: dose 15 mg/kg
Rattus norvegicus [16] = assay: Stimulus generalization in DOM-trained rats at dosage 13.5 mg/kg. Number of animals responding/number of animals are 3/4; format: functional
Rattus norvegicus [17] = assay: Stimulus generalization in DOM-trained rats at dosage 14.0 mg/kg. Number of animals responding/number of animals are 1/5; D=Disruption of behavior; format: functional, organism-based; design: dose 14 mg/kg
Rattus norvegicus [18] = assay: Stimulus generalization in TFMPP-trained rats at dosage 10 mg/kg. Number of animals responding/number of animals are 3/3; format: functional
Rattus norvegicus [19] = assay: Stimulus generalization in DOM-trained rats at dosage 6.0 mg/kg. Number of animals responding/number of animals are 5/5; format: functional
Rattus norvegicus [20] = assay: Stimulus generalization in TFMPP-trained rats at dosage 3.0 mg/kg. Number of animals responding/number of animals are 4/4; format: functional
Rattus norvegicus [21] = assay: Stimulus generalization in DOM-trained rats at dosage 12 mg/kg. Number of animals responding/number of animals are 4/4; format: functional
Rattus norvegicus [22] = assay: Stimulus generalization in DOM-trained rats at dosage 18 mg/kg. Number of animals responding/number of animals are 0/4; D=Disruption of behavior; format: functional, organism-based; design: dose 18 mg/kg
Rattus norvegicus [23] = assay: Stimulus generalization in TFMPP-trained rats at dosage 15 mg/kg. Number of animals responding/number of animals are 3/3; format: functional
Rattus norvegicus [24] = assay: Stimulus generalization in TFMPP-trained rats at dosage 1.2 mg/kg. Number of animals responding/number of animals are 4/4; format: functional
Rattus norvegicus [25] = assay: Stimulus generalization in TFMPP-trained rats at dosage 6.0 mg/kg. Number of animals responding/number of animals are 4/4; format: functional
Rattus norvegicus [26] = assay: Compound was evaluated for ED50 in TFMPP-trained rats at dosage 0.50 mg/kg. Number of animals responding/number of animals are 4/4; format: functional
Rattus norvegicus [27] = assay: Stimulus generalization in TFMPP-trained rats at dosage 0.15 mg/kg. Number of animals responding/number of animals are 3/3; format: functional
Rattus norvegicus [28] = assay: Stimulus generalization in TFMPP-trained rats at dosage 0.1 mg/kg. Number of animals responding/number of animals are 4/4; format: functional
Rattus norvegicus [29] = assay: Stimulus generalization in TFMPP-trained rats at dosage 0.35 mg/kg. Number of animals responding/number of animals are 4/4; format: functional
Rattus norvegicus [30] = assay: Stimulus generalization in TFMPP-trained rats at dosage 0.30 mg/kg. Number of animals responding/number of animals are 4/4; format: functional; details: dose 0.3 mg/kg
Rattus norvegicus [31] = assay: Stimulus generalization in TFMPP-trained rats at dosage 0.20 mg/kg. Number of animals responding/number of animals are 4/4; format: functional; details: dose 0.2 mg/kg
Rattus norvegicus [32] = assay: Stimulus generalization in TFMPP-trained rats at dosage 0.50 mg/kg. Number of animals responding/number of animals are 5/5; format: functional; details: dose 0.5 mg/kg
Rattus norvegicus [33] = assay: Stimulus generalization in DOM-trained rats at dosage 8.0 mg/kg. Number of animals responding/number of animals are 5/5; format: functional
Rattus norvegicus [34] = assay: Compound was evaluated for Effective Dose DOM-trained rats at dosage 12.0 mg/kg. Number of animals responding/number of animals are 5/5; format: functional
Rattus norvegicus [35] = assay: Stimulus generalization in DOM-trained rats at dosage 6.0 mg/kg. Number of animals responding/number of animals are 4/4; format: functional
Rattus norvegicus [36] = assay: Stimulus generalization in TFMPP-trained rats at dosage 1.5 mg/kg. Number of animals responding/number of animals are 3/3; format: functional
Rattus norvegicus [37] = assay: Stimulus generalization in DOM-trained rats at dosage 12.0 mg/kg. Number of animals responding/number of animals are 5/5; format: functional
Rattus norvegicus [38] = assay: Stimulus generalization in TFMPP-trained rats at dosage 8.0 mg/kg. Number of animals responding/number of animals are 3/3; format: functional
Rattus norvegicus [39] = assay: Stimulus generalization in TFMPP-trained rats at dosage 5.0 mg/kg. Number of animals responding/number of animals are 3/3; format: functional
Rattus norvegicus [40] = assay: Stimulus generalization in TFMPP-trained rats at dosage 12.0 mg/kg. Number of animals responding/number of animals are 2/3; format: functional
Rattus norvegicus [41] = assay: Stimulus generalization in DOM-trained rats at dosage 4.0 mg/kg. Number of animals responding/number of animals are 5/5; format: functional
Rattus norvegicus [42] = assay: Stimulus generalization in TFMPP-trained rats at dosage 12.5 mg/kg. Number of animals responding/number of animals are 0/3; Disruption of Behavior; format: functional, organism-based; design: dose 12.5 mg/kg
Rattus norvegicus [43] = assay: Stimulus generalization in DOM-trained rats at dosage 5.0 mg/kg. Number of animals responding/number of animals are 3/3; format: functional
Rattus norvegicus [44] = assay: Compound was evaluated for ED50 in DOM-trained rats at dosage 9.0 mg/kg. Number of animals responding/number of animals are 3/3; format: functional
Rattus norvegicus [45] = assay: Stimulus generalization in DOM-trained rats at dosage 9.0 mg/kg. Number of animals responding/number of animals are 3/3; format: functional
Rattus norvegicus [46] = assay: Stimulus generalization in DOM-trained rats at dosage 8.0 mg/kg. Number of animals responding/number of animals are 3/3; format: functional
Rattus norvegicus [47] = assay: Stimulus generalization in DOM-trained rats at dosage 1.0 mg/kg. Number of animals responding/number of animals are 3/3; format: functional
Rattus norvegicus [48] = assay: Stimulus generalization in DOM-trained rats at dosage 3.0 mg/kg. Number of animals responding/number of animals are 3/3; format: functional

O=C(c1cccc(Cl)c1)N1CCNCC1
Ki [1]: 55600 nM
Ki [2]: 17100 nM

COc1ccccc1N1CCNCC1
Ki [1]: 3500 nM
Ki [2]: 35 nM
Response (Rattus norvegicus [3]): 12%
Response (Rattus norvegicus [4]): 23%
Response (Rattus norvegicus [5]): 33%
Response (Rattus norvegicus [6]): 94%
Response (Rattus norvegicus [7]): 81%
Response (Rattus norvegicus [8]): 63%
Response (Rattus norvegicus [9]): 20%
Response (Rattus norvegicus [10]): inactive

Oc1ccccc1N1CCNCC1
Ki [1]: 17200 nM
Response (Rattus norvegicus [11]): 24%
Ki [2]: 150 nM
Response (Rattus norvegicus [12]): 12%
Response (Rattus norvegicus [13]): 22%
Response (Rattus norvegicus [14]): 17%

COc1ccc(OC)c(N2CCNCC2)c1
Response (Rattus norvegicus [15]): inactive
Response (Rattus norvegicus [16]): 22%
Response (Rattus norvegicus [17]): inactive
Response (Rattus norvegicus [18]): 19%
Ki [1]: 8430 nM
Response (Rattus norvegicus [19]): 10%
Ki [2]: 1040 nM
Response (Rattus norvegicus [20]): 6%
Response (Rattus norvegicus [21]): 28%
Response (Rattus norvegicus [22]): inactive
Response (Rattus norvegicus [23]): 14%
Response (Rattus norvegicus [24]): 14%
Response (Rattus norvegicus [25]): 14%

FC(F)(F)c1cccc(N2CCNCC2)c1
ED50 (Rattus norvegicus [26]): 0.17 mg/kg
Ki [1]: 160 nM
Ki [2]: 20 nM
Response (Rattus norvegicus [27]): 42%
Response (Rattus norvegicus [4]): 25%
Response (Rattus norvegicus [28]): 8%
Response (Rattus norvegicus [29]): 90%
Response (Rattus norvegicus [30]): 70%
Response (Rattus norvegicus [31]): 51%
Response (Rattus norvegicus [32]): 93%

COc1ccc(N)c(C(=O)CCN)c1
Ki [1]: 8480 nM
Ki [2]: 345 nM

Cc1cccc(C(=O)N2CCNCC2)c1
Ki [1]: 49000 nM
Ki [2]: 20700 nM

COc1cc(N2CCNCC2)c(OC)cc1C
Response (Rattus norvegicus [33]): 68%
ED50 (Rattus norvegicus [34]): 6.23 mg/kg
Ki [1]: 4710 nM
Response (Rattus norvegicus [35]): 53%
Response (Rattus norvegicus [36]): 11%
Ki [2]: 680 nM
Response (Rattus norvegicus [37]): 83%
Response (Rattus norvegicus [38]): 7%
Response (Rattus norvegicus [39]): 11%
Response (Rattus norvegicus [40]): 30%
Response (Rattus norvegicus [41]): 21%
Response (Rattus norvegicus [42]): Disrupted behaviour

COc1ccc(OC)c(C(=O)N2CCNCC2)c1
Ki [1]: > 100000 nM
Ki [2]: > 100000 nM

COc1cc(N2CCNCC2)c(OC)cc1Br
Response (Rattus norvegicus [43]): 46%
ED50 (Rattus norvegicus [44]): 4.08 mg/kg
Ki [1]: 2430 nM
Ki [2]: 820 nM
Response (Rattus norvegicus [45]): 81%
Response (Rattus norvegicus [46]): 72%
Response (Rattus norvegicus [47]): 19%
Response (Rattus norvegicus [48]): 31%
